According to publication PMC7114156 (Antiviral Research, 2009):
Marks after values point to notes of the source that are not given here.

Tested on: W12 cells
Assay: mRNA measurement by RT-qPCR in W12 cells
Format: cell-based, human
Outline: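 RNA was taken 0, 24 and 48 h after adding test compound; W12 cells were grown in 75 cm² flasks and washed in chilled PBS. 546 Pathway Set genes were run in quadruplicate by RT-qPCR: 10 μl reactions, primers 900 nM, probes 100 nM final. Ct was normalised to GAPDH, with dCt = Ct(control) − Ct(treated) and a two-sided t-test. Fold change was F = 2^dCt where p ≤ 0.05.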

[1] = W12 cells, 100 nM, 24 h, not significantly different from 1
[2] = W12 cells, 100 nM, 48 h, not significantly different from 1

## O=C(N[C@@H]1CCCc2c1[nH]c1ccc(Cl)cc21)c1ccccn1 [GSK983, N-[(1R)-6-Chloro-2,3,4,9-tetrahydro-1H-carbazol-1-yl]-2-pyridinecarboxamide]
W12 cells, 10 nM, 48 h
  Fold increase due to GSK983, OAS1 mRNA: 1.7 fold
  Fold increase due to GSK983, OAS2 mRNA: 1.8 fold
  Fold increase due to GSK983, OASL mRNA: 2.2 fold
  Fold increase due to GSK983, SNAP25 mRNA: 3.7 fold
  Fold increase due to GSK983, TLR5 mRNA: 1.7 fold
  Fold increase due to GSK983, TNFSF10 mRNA: 1.8 fold
W12 cells, 100 nM, 24 h
  Fold increase due to GSK983, CCL5 mRNA: 3.1 fold
  Fold increase due to GSK983, CEL mRNA: 3.0 fold
  Fold increase due to GSK983, COL10A1 mRNA: 3.6 fold
  Fold increase due to GSK983, CPT1B mRNA: 3.2 fold
  Fold increase due to GSK983, CSF2 mRNA: 3.7 fold
  Fold increase due to GSK983, DCN mRNA: 2.3 fold
  Fold increase due to GSK983, DMPK mRNA: 2.9 fold
  Fold increase due to GSK983, FMOD mRNA: 1.7 fold
  Fold increase due to GSK983, IFI6 mRNA: 2.3 fold
  Fold increase due to GSK983, IFI16 mRNA: 1.3 fold
  Fold increase due to GSK983, IFI44 mRNA: 2.9 fold
  Fold increase due to GSK983, IFIT1 mRNA: 5.5 fold
  Fold increase due to GSK983, IL6 mRNA: 3.8 fold
  Fold increase due to GSK983, IL8 mRNA: 2.1 fold
  Fold increase due to GSK983, IRF3 mRNA: 1.5 fold
  Fold increase due to GSK983, IRF9 mRNA: 1.6 fold
  Fold increase due to GSK983, ISG15 mRNA: 4.3 fold
  Fold increase due to GSK983, LRP1 mRNA: 3.7 fold
  Fold increase due to GSK983, NR1H3 mRNA: 6.8 fold
  Fold increase due to GSK983, OAS1 mRNA: 2.2 fold
  Fold increase due to GSK983, OAS2 mRNA: 1.9 fold
  Fold increase due to GSK983, OASL mRNA: 6.7 fold
  Fold increase due to GSK983, TLR5 mRNA: 2.4 fold
  Fold increase due to GSK983, TNFSF10 mRNA: 4.3 fold
[1]
  Fold increase due to GSK983, ERN2 mRNA: 1.7 ^b fold
  Fold increase due to GSK983, LIFR mRNA: 1.3 ^b fold
  Fold increase due to GSK983, SNAP25 mRNA: 1.7 ^b fold
W12 cells, 100 nM, 48 h
  Fold increase due to GSK983, CCL5 mRNA: 47.4 fold
  Fold increase due to GSK983, CEL mRNA: 10.6 fold
  Fold increase due to GSK983, COL10A1 mRNA: 2.4 fold
  Fold increase due to GSK983, CPT1B mRNA: 6.4 fold
  Fold increase due to GSK983, CSF2 mRNA: 4.9 fold
  Fold increase due to GSK983, DCN mRNA: 15.4 fold
  Fold increase due to GSK983, DMPK mRNA: 4.1 fold
  Fold increase due to GSK983, ERN2 mRNA: 2.8 fold
  Fold increase due to GSK983, FMOD mRNA: 2.5 fold
  Fold increase due to GSK983, IFI6 mRNA: 7.3 fold
  Fold increase due to GSK983, IFIT1 mRNA: 5.5 fold
  Fold increase due to GSK983, IL6 mRNA: 10.2 fold
  Fold increase due to GSK983, IL8 mRNA: 2.3 fold
  Fold increase due to GSK983, ISG15 mRNA: 9.3 fold
  Fold increase due to GSK983, LIFR mRNA: 2.2 fold
  Fold increase due to GSK983, LRP1 mRNA: 3.5 fold
  Fold increase due to GSK983, NR1H3 mRNA: 2.7 fold
  Fold increase due to GSK983, OAS1 mRNA: 5.0 fold
  Fold increase due to GSK983, OAS2 mRNA: 2.9 fold
  Fold increase due to GSK983, OASL mRNA: 10.9 fold
  Fold increase due to GSK983, SNAP25 mRNA: 4.7 fold
  Fold increase due to GSK983, TLR5 mRNA: 3.1 fold
  Fold increase due to GSK983, TNFSF10 mRNA: 8.4 fold
[2]
  Fold increase due to GSK983, IFI16 mRNA: 1.2 ^b fold
  Fold increase due to GSK983, IRF3 mRNA: 1.2 ^b fold
W12 cells, at both 10 and 100 nM, 546 genes
  Number of genes of the Pathway Set with significant increases in expression: 22 genes
Data not shown
  Expression of the three interferons (alpha, beta, and gamma), PKR and Mx1: not induced
